Data published in ChEMBL document CHEMBL4364306, “Structure-activity relationships of thiazole and benzothiazole derivatives as selective cannabinoid CB2 agonists with in vivo anti-inflammatory properties” (Eur J Med Chem, 2019).
Activity calls are given as the source filed them. No cut-off for these calls is given here.

Legend:
[1] = biological target: T1, Cannabinoid receptor 1 (Homo sapiens, UniProt P21554); test: Agonist activity at N-terminal Flag epitope tagged CB1 (unknown origin) expressed in HTLA cells assessed as increase of beta-arrestin recruitment by Tango assay; format: cell-based
Summary of the method: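 HTLA cells transfected overnight with GPCR Tango constructs, plated at 15,000 cells/well in DMEM with 1% dFBS and allowed to recover at least 6 h. Compounds in Tango buffer (20 mM HEPES, 1x HBSS, pH 7.40) added overnight, full concentration-response up to 30 µM against CP-55,940 as reference agonist. BrightGlo reagent added for 20 min at room temperature in the dark, then luminescence read.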

[2] = biological target: T1, Cannabinoid receptor 1; test: Displacement of [3H]CP55940 from recombinant human CB1R expressed in HEK293 cell membranes at 10 uM incubated for 90 mins relative to control
[3] = biological target: T2, Cannabinoid receptor 2 (Homo sapiens, UniProt P34972); test: Displacement of [3H]CP55940 from recombinant human CB2R expressed in HEK293 cell membranes at 10 uM incubated for 90 mins relative to control
[4] = biological target: T2, Cannabinoid receptor 2; test: Agonist activity at N-terminal Flag epitope tagged CB2 (unknown origin) expressed in HTLA cells assessed as increase of beta-arrestin recruitment by Tango assay; format: cell-based
Summary of the method: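 β-arrestin Tango assay: HTLA cells transfected overnight with GPCR tango constructs, plated at 15,000 cells/well in DMEM with 1% dFBS, recovered ≥6 h. Drugs in Tango buffer (20 mM HEPES, 1x HBSS, pH 7.40) added overnight, full concentration-response (maximum 30 µM). BrightGlo reagent, 20 min room temperature in dark, luminescence read.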

[5] = biological target: T2, Cannabinoid receptor 2; test: Antagonist activity at N-terminal Flag epitope tagged CB2 (unknown origin) expressed in HTLA cells assessed as decrease in CP55940-induced beta-arrestin recruitment pretreated with non-selective cannabinoid receptor agonist CP55940 for 30 mins and measured after 20 mins by Tango assay; format: cell-based
[6] = biological target: T1, Cannabinoid receptor 1; test: Antagonist activity at N-terminal Flag epitope tagged CB1 (unknown origin) expressed in HTLA cells assessed as decrease in CP55940-induced beta-arrestin recruitment pretreated with non-selective cannabinoid receptor agonist CP55940 for 30 mins and measured after 20 mins by Tango assay; format: cell-based
[7] = organism: Homo sapiens; test: Selectivity index, ratio of Ki for recombinant human CB1R expressed in HEK293 cell membranes to Ki for recombinant human CB2R expressed in HEK293 cell membranes; format: cell-based
[8] = biological target: T2, Cannabinoid receptor 2; test: Agonist activity at recombinant human CB2R expressed in CHOK1 cells assessed as inhibition of NKH477-stimulated intracellular cAMP levels after 30 mins by chemiluminescent detection based cAMP Hunter assay; format: functional, cell-based
Summary of the method: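 CHO-K1 cells overexpressing human CB2R, plated 30,000 cells/well, overnight 37 °C, 5% CO2. Compound dose-responses incubated 30 min at 37 °C with NKH-477 (25 µM) to stimulate adenylate cyclase. Enzyme fragment complementation chemiluminescence read. Normalised to NKH-477 alone as 100%; mean ± SEM of three independent experiments in triplicate.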

T1 sequence (P21554 whole entry): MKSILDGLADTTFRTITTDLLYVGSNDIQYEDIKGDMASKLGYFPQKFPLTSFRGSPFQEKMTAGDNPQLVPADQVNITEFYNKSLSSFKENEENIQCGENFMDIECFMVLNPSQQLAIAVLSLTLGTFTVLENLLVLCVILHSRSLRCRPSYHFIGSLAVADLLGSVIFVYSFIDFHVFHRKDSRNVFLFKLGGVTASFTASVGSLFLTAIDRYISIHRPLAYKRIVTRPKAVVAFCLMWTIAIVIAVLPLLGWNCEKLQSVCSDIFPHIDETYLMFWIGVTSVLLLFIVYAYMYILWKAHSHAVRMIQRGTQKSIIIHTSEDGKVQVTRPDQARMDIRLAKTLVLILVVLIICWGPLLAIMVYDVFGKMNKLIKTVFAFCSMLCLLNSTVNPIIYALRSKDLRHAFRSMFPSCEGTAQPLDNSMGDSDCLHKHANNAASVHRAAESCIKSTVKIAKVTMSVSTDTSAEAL
T2 sequence (P34972 whole entry): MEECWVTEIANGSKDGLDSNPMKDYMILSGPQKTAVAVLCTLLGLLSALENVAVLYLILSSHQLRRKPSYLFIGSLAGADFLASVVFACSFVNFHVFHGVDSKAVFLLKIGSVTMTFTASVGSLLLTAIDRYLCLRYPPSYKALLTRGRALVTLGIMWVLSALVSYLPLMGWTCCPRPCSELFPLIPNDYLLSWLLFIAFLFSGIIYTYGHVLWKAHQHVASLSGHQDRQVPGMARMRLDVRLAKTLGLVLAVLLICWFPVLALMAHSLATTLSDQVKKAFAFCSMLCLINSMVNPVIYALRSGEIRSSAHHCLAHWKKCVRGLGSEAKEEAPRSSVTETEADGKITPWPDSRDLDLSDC

Compound | EC50 [1] [µM] | Activity [2] | Activity [3] | EC50 [4] [µM] | EC50 [5] [µM] | EC50 [6] [µM] | Ratio Ki [7] | EC50 [8] [µM]
Cc1nc(-c2ccccc2)sc1C(=O)NC1CCCCC1 | > 30 | Active | Active | > 30 | > 30 | > 30 | – | –
O=C(NC1CCCc2ccccc21)c1nc2ccccc2s1 (stereo not drawn) | > 30 | Active | Active | > 30 | > 30 | > 30 | 3 | –
Cc1nc(-c2ccccc2)sc1C(=O)NC12CC3CC(CC(C3)C1)C2 | > 30 | Active | Active | > 30 | > 30 | > 30 | > 22 | –
CCCCCn1/c(=N/C(=O)c2cccc3ccccc23)sc2ccccc21 | 0.126 | Active | Active | 0.0129 | > 30 | > 30 | 22.2 | 0.068
CCCCNC(=O)c1sc(-c2ccccc2)nc1C | > 30 | Active | Active | > 30 | > 30 | > 30 | – | –
CCCCCCNC(=O)c1sc(-c2ccccc2)nc1C | > 30 | Active | Active | > 30 | > 30 | > 30 | – | –
O=C(NCC1CCCCC1)c1nc2ccccc2s1 | > 30 | Active | Active | > 30 | > 30 | > 30 | > 7 | –
O=C(Nc1nc2ccccc2s1)c1ccc(C(F)(F)F)cc1 | > 30 | Active | Active | > 30 | > 30 | > 30 | – | –
O=C(NC12CC3CC(CC(C3)C1)C2)c1nc2ccccc2s1 | > 30 | Active | Active | > 30 | > 30 | > 30 | > 121 | –
Cc1nc(-c2ccccc2)sc1C(=O)NCC1CCCCC1 | > 30 | Active | Active | > 30 | > 30 | > 30 | – | –
CCCCCn1/c(=N\C(=O)C23CC4CC(CC(C4)C2)C3)sc2ccccc21 | 1.62 | Active | Active | 0.0263 | > 30 | > 30 | 120 | 0.057
O=C(Nc1nc2ccccc2s1)c1cccc2ccccc12 | > 30 | Active | Active | > 30 | > 30 | > 30 | > 7 | –
Cc1nc(C(C)(C)C)sc1C(=O)NC12CC3CC(CC(C3)C1)C2 | > 30 | Active | Active | 3.98 | > 30 | > 30 | > 25 | –
Cc1nc(-c2ccccc2)sc1C(=O)NC1CCCc2ccccc21 (stereo not drawn) | > 30 | Active | Active | > 30 | > 30 | > 30 | > 4 | –
Cc1nc(-c2ccccc2)sc1C(=O)NCc1ccc(F)cc1 | > 30 | Active | Active | > 30 | > 30 | > 30 | – | –
Cc1nc(-c2ccccc2)sc1C(=O)NC1CCCC1 | > 30 | Active | Active | > 30 | > 30 | > 30 | – | –

Compound | EC50 [1] [µM] | Activity [2] | Activity [3] | EC50 [4] [µM] | EC50 [5] [µM] | EC50 [6] [µM] | Ratio Ki [7] | EC50 [8] [µM]
CCCCCn1/c(=N/C(=O)c2ccc(C(F)(F)F)cc2)sc2ccccc21 | > 30 | Active | Active | 2.51 | > 30 | > 30 | 393 | –
O=C(Nc1nc2ccccc2s1)c1cccc(C(F)(F)F)c1 | > 30 | Active | Active | > 30 | > 30 | > 30 | – | –
Cc1nc(-c2ccccc2)sc1C(=O)N1CCOCC1 | > 30 | Active | Active | > 30 | > 30 | > 30 | > 3 | –
O=C(NCc1ccccc1)c1nc2ccccc2s1 | > 30 | Active | Active | > 30 | > 30 | > 30 | – | –
O=C(Nc1ccc2ccccc2c1)c1nc2ccccc2s1 | > 30 | Active | Active | > 30 | > 30 | > 30 | – | –
Cc1nc(-c2ccccc2)sc1C(=O)NCc1ccccc1 | > 30 | Active | Active | > 30 | > 30 | > 30 | – | –
Cc1nc(C)c(C(=O)NCc2ccccc2)s1 | > 30 | Active | Active | > 30 | > 30 | > 30 | – | –
Cc1nc(-c2ccccc2)sc1C(=O)NCc1ccccc1F | > 30 | Active | Active | > 30 | > 30 | > 30 | – | –
Cc1nc(C)c(C(=O)NC2CCCc3ccccc32)s1 (stereo not drawn) | > 30 | Active | Active | > 30 | 0.437 | 1.17 | – | –
Cc1nc(C)c(C(=O)NC23CC4CC(CC(C4)C2)C3)s1 | > 30 | Active | Active | > 30 | > 30 | > 30 | > 6 | –
Cc1nc(-c2ccccc2)sc1C(=O)NCc1ccccc1Cl | > 30 | Active | Active | > 30 | > 30 | > 30 | – | –
O=C(Nc1cccc2ccccc12)c1nc2ccccc2s1 | > 30 | Active | Active | > 30 | > 30 | > 30 | – | –
Cc1ccc(Cn2nc(C(=O)N[C@@H]3C(C)(C)[C@@H]4CC[C@@]3(C)C4)cc2-c2ccc(Cl)c(C)c2)cc1 | – | Active | – | – | – | – | – | –
Cc1nc(-c2ccccc2)sc1C(=O)NC1CC1 | > 30 | Active | Active | > 30 | > 30 | > 30 | – | –
O=C(NCc1ccccc1Cl)c1nc2ccccc2s1 | > 30 | Active | Active | 3.31 | > 30 | > 30 | > 9 | –
O=C(Nc1nc2ccccc2s1)C12CC3CC(CC(C3)C1)C2 | > 30 | Active | Active | > 30 | > 30 | > 30 | > 36 | –
